# GSIS activator – primary screen for activators of insulin secretion dependent on glucose, INS-1E cells, GLuc reporter luminescence. INS-1E GLuc reporter insulin secretion, 2-3 h. activation, % at 16.6 µM. hit rate 0.61% among 370,000. AID 743287;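 active = lowest replicate activation of at least 40%, so every replicate reaches that level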;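 also: 0% = median of neutral control wells and 100% = median of IBMX positive control wells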
# PAX8 reporter – inhibitors of PAX8 transcriptional activity in RMG-I cells; inhibition, % at 12.6 µM; hit rate 1.2% among 360,000; RMG-I TPO-luciferase reporter, SteadyGlo, 24 h;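 active = mean replicate inhibition at least 60% with every replicate also reaching 60%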;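 also: luciferase light reporting Pax8 driven TPO promoter activity; plate controls were median of neutral control wells for no effect and mitoxantrone controls for full effect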
# HIV Env fusion – blocks HIV Env-driven cell-cell fusion; HeLa-JRFL Env/CEM21 cell fusion, luciferase; inhibition, % at 12.3 µM; hit rate 1.1% among 360,000; AID 651610;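 active = mean replicate inhibition score of at least 50 and every replicate individually at or above 50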;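 also: 0% = plate neutral controls and 100% = maraviroc near 300 nM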
# Cneo AK release – causes C. neoformans cell lysis; adenylate kinase release luminescence, 4 h; normalised: neutral wells 0, clomiphene wells 100; lysis activity, % at 15 µM; hit rate 0.2% among 360,000; AID 651654;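 active = mean lysis activity across replicates of at least 80%, whatever share of replicates individually reach that level; inactive = mean lysis activity below 80%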
#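 Schedule: static 4 h at 37 °C with compound, 1 h detection; system: C. neoformans cells; benchmarks: Clomiphene as positive control; buffer or medium: fresh YPD medium; measure: luminescence rise reflecting yeast cell lysis; measured by: luminescent adenylate kinase detection reagent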
# dFosB act – activators of mouse delta FosB homodimer | activation, % at 25 µM | purified delta FosB, TAMRA-CDK5 oligo fluorescence polarization; percent of positive-control signal above neutral wells | hit rate 0.99% among 340,000 | P13346 | AID 493131;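 active = mean activation above about 17%, with every replicate also reaching it, limit read from the data, passing the limit was not always enough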
# CDK5 p35 inh – blocks human CDK5/p35 kinase activity. Q00535+Q15078. Recombinant CDK5/p35, ADP-Glo luminescence, 60 min. AID 488839. hit rate 0.01% among 330,000. inhibition, % at 10 µM;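 active = highest replicate inhibition of at least 50% and at least 75% of replicates reaching 50%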;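 also: plate controls were DMSO neutral control for no effect and GW8510 at 10 µM for full effect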
# Target sequence (Q00535 whole entry, looked up): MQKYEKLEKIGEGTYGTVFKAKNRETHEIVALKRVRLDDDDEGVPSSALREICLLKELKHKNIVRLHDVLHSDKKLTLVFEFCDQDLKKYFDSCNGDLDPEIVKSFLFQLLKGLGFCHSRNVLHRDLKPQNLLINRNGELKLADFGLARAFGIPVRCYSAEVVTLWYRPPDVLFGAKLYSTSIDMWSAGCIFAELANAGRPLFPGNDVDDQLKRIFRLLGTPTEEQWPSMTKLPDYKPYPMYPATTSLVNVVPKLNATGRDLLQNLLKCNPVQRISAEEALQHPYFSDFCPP
# Target sequence (Q15078 whole entry, looked up): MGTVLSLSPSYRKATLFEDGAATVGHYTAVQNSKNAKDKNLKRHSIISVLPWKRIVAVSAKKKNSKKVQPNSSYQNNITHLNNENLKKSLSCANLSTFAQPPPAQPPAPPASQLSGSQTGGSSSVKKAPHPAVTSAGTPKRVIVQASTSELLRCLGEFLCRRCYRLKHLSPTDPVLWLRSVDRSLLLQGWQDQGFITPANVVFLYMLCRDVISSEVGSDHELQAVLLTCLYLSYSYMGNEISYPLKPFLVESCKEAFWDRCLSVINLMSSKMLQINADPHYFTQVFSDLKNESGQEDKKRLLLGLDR
# Starred values were filed as active, the others as inactive; x = no result given; ! = not confirmed by another sample; [ ] = remark or other dose. In the library only some 2.9% were active in any assay of this set; here they are far more common.
SMILES,GSIS activator,PAX8 reporter,HIV Env fusion,Cneo AK release,dFosB act,CDK5 p35 inh
COc1cc2c(cc1OC)C(Cc1ccc(O)cc1)N(C)CC2 (stereo not given),40*,22,x,-1,2,0
CCN(Cc1ccccc1)C(c1ccccn1)c1nnnn1C(C)(C)CC (stereo not given),x,x,x,-1,-2,0
O=C1C=C(NCc2ccccc2)c2ccccc2C1=O,3,77*,37,x,2,-2
COc1ccc2c3c([nH]c2c1)[C@@H](CO)N(C(=O)c1ccccc1)CC31CN(C(=O)NC(C)C)C1,33,x,x,x,x,x
O=C1C(=Cc2cccn2-c2ccccc2)C(=O)c2ccccc21,72*,-9,16,2,-4,1
O=C(/C=C/c1ccc(F)cc1)NC(=S)N1CCCCC1c1cccnc1 (stereo not given),7,5,-8,-7,-10,-1
c1cc2c3c(cccc3c1)NC1(CCC3(CC1)Nc1cccc4cccc(c14)N3)N2,-6,37,24,0,-19,1
CCC(=O)Nc1ccc2c(c1)C(=O)N(C)C[C@H](OC)[C@@H](C)CN[C@H](C)CO2,-2,x,x,84*,x,x
C[C@@H]1CN([C@@H](C)CO)C(=O)c2cc(C#CC3CC3)cnc2O[C@H]1CN(C)S(C)(=O)=O,16,x,-3[16.7 µM],0,x,x
COc1ccc(C2C(C#N)=C(N)Oc3c2ccc2cccnc32)cc1OC (stereo not given),18,86*,-463,x,-7,0
COc1cc(-c2cc(C(=O)Nc3c(Cl)cc(Cl)cc3Cl)c3ccccc3n2)cc(OC)c1OC,x,-4,13,x,-6,1
O=S(=O)(c1ccc(Cl)cc1)N1CCC(n2cnc3cc(C(F)(F)F)ccc32)CC1,-53,x,64*,x,-2,4
c1ccc2c(c1)OCC(c1csc3ncnc(N4CCOCC4)c13)O2 (stereo not given),33,x,70*,x,2,-4
O=C(Nc1ccc(N2CCCC2)cc1)c1cc(Br)ccc1Cl,x,25,5,-3,52*,0
COc1ccc(/C=C/C(=O)O)cc1COc1cccc(C)c1,47*,-3,4,x,-1,0
CCC(=O)N[C@H]1C=C[C@H](CC(=O)NCC2CCCCC2)O[C@@H]1CO,-6,-17,12[16.7 µM],89*,x,x
C[C@H](CO)N1C[C@H](C)[C@H](CN(C)S(=O)(=O)c2ccccc2F)Oc2cc(-c3ccccc3)ccc2S1(=O)=O,-3,34,20[16.7 µM],-5,x,x
COc1ccc(C#Cc2ccc([C@@H]3[C@@H](CO)N4CCCCN(C(=O)Nc5ccccc5)C[C@H]34)cc2)cc1,-28,17,x,50,x,x
COc1ccc(CCNS(=O)(=O)c2cccc(C)c2)cc1OC,90*,x,7,-2,-1,3
Cc1ccc(NC(=O)CSc2nsc(SCC(=O)Nc3ccc(C)cc3C)c2C#N)c(C)c1,-8,-6,5,x,-2,-1
CCOC(=O)c1nn(-c2ccc(C)cc2)c(=O)cc1OCC(=O)Nc1cc(C)ccc1OC,0,13,9,3,0,0
CC=Cc1ccc2n(c1=O)C[C@@H]1[C@@H](CO)[C@H](C(=O)NC3CCCC3)N(Cc3nccs3)[C@H]21 (mixture of isomers),17,7,x,7,x,x
COc1ccc(C(=O)N/C(=C\c2cn(C)c3ccccc23)C(=O)OCC(C)C)cc1,0,70*,x,-2,-6,0
O=c1c2sccc2nc(SCc2ccc([N+](=O)[O-])cc2)n1Cc1ccccn1,3,69*,x,x,-15,-1
Cc1cc2c3c(c1)C1(SCC(=O)N1c1ccc(F)cc1)C(=O)N3C(C)(C)CC2C (stereo not given),-9,x,69*,0,-1,0
SMILES,GSIS activator,PAX8 reporter,HIV Env fusion,Cneo AK release,dFosB act,CDK5 p35 inh
CN(C)C(=S)Nc1ccc([N+](=O)[O-])cc1,68*,7,14,x,4,0
O=C(Nc1ccc(SC(F)F)cc1)c1cccc2nc3ccccc3nc12,82*,x,-3,-2,2,0
CCc1ccc(N(C2C=CS(=O)(=O)C2)S(=O)(=O)c2ccccc2)cc1 (stereo not given),86*,-10,-27,x,-4,1
CS(=O)(=O)N1C[C@@H]2N[C@H](C1)[C@@H]2c1ccc(-c2ccccc2)cc1,13,76*,x,x,x,x
O=C(C[C@@H]1CC[C@H](NS(=O)(=O)c2ccccc2)[C@H](CO)O1)NCc1ccc(Cl)c(Cl)c1,-6,10,1[16.7 µM],3,x,x
COc1ccc(S(=O)(=O)Nc2cccc3c2O[C@@H](CN(C)S(=O)(=O)c2ccc(C)cc2)[C@H](C)CN([C@@H](C)CO)C3=O)cc1,5,-14,-37[16.7 µM],3,x,x
CO[C@@H]1CN(C)C(=O)c2cc(NC(=O)c3nc4ccccc4s3)ccc2OC[C@H](C)N(Cc2ccncc2)C[C@@H]1C,-40,-11,30[16.7 µM],-10,x,x
CCCC(=O)Nc1ccc2c(c1)C(=O)N(C)[C@@H]1CC[C@@H](CC(=O)OC)O[C@H]1CO2,14,35,-18[16.7 µM],70,x,x
C[n+]1c(-c2ccccc2)cc2c(=Cc3ccccc3)c3ccccc3n21,33,115*,46,x,-1,3
C[C@@H]1CN([C@H](C)CO)C(=O)c2cc(C#CC3CCCCC3)cnc2O[C@H]1CN(C)Cc1ccncc1,-21,x,17[16.7 µM],-1,x,x
Nc1ccc(C2=Nc3cccc4cccc(c34)N2)cc1,3,13,18,1,41*,1
O=C(C[C@@H]1C=C[C@@H](NC(=O)C2CCC2)[C@H](CO)O1)NC1CCC1,5,-46,-22[16.7 µM],96*,x,x
Cc1ccc(S(=O)(=O)N(C)C[C@@H]2Oc3ccc(NS(=O)(=O)c4ccccc4)cc3C(=O)N([C@H](C)CO)C[C@H]2C)cc1,-7,x,7[16.7 µM],53,x,x
C[C@@H]1CN([C@@H](C)CO)C(=O)c2c(c3ccccc3n2C)-c2ccccc2CO[C@H]1CN(C)Cc1ccc(-c2ccccc2)cc1,-3,x,x,x,x,x
C[C@@H]1CN([C@@H](C)CO)S(=O)(=O)c2ccc(C#Cc3ccccc3F)cc2O[C@H]1CN(C)CC1CCOCC1,-2,94*,21[16.7 µM],-6,x,x
CCN1C(=O)[C@@H]2[C@@H]3CN(S(=O)(=O)c4ccc(C)cc4)[C@@H](c4cccc5ccccc45)[C@@H]3C(=O)C[C@@H]2C1=O,11,-9,-27,4,x,x
Cn1c(=O)oc2cc(S(=O)(=O)N3CCCC3)ccc21,27,-72,62*,-1,-2,-3
C[C@H]1CN([C@@H](C)CO)S(=O)(=O)c2ccc(C#Cc3ccccc3)cc2O[C@H]1CN(C)S(=O)(=O)c1ccccc1F,0,-1,20[16.7 µM],2,x,x
CN(C)CC#Cc1ccc([C@H]2[C@@H](CO)N3CCCCN(S(=O)(=O)c4ccccc4)C[C@H]23)cc1,1,-14,x,-1,x,x

# Screens from PubChem BioAssay.
